Data: ChEMBL document CHEMBL2046430, “Synthesis, biological evaluation and molecular docking studies of 3-(1,3-diphenyl-1H-pyrazol-4-yl)-N-phenylacrylamide derivatives as inhibitors of HDAC activity” (Bioorg Med Chem, 2012)
The source made the active and inactive calls. No cut-off for these calls is given here.

Experiments:
Histone deacetylase 2 = Histone deacetylase 2 (Homo sapiens, UniProt Q92769); assay: Inhibition of HDAC2 in human HeLa cell lysate using KI-104 as substrate after 40 mins by fluorescence analysis; type: cell-free
Histone deacetylase 2, sequence (Q92769 whole entry): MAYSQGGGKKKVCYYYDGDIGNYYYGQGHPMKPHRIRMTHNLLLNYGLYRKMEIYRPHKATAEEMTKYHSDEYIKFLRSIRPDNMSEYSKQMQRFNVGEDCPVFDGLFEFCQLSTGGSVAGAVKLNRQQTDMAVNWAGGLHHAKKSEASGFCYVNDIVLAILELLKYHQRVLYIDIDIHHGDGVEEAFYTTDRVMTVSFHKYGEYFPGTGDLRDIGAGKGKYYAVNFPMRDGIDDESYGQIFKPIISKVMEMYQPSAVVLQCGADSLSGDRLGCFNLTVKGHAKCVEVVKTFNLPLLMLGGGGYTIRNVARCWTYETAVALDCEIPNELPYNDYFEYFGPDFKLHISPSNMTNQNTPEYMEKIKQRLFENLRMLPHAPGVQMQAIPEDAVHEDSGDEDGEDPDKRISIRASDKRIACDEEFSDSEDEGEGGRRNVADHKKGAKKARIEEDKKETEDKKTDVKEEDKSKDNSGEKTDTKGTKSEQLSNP

HCT-116 = assay: Antiproliferative activity against human HCT116 cells after 48 hrs by MTT assay; type: functional, cell-based; conditions: HCT-116, 48 h
In short: (§1)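 Cells grown to log phase in RPMI 1640 + 10% FBS, seeded at 2 × 10^4 cells/mL (100 µL/well) and preincubated 24 h at 37 °C, 5% CO2. Compounds added at preset concentrations; MS275 as positive reference. After 48 h exposure, MTT (2.5 mg/mL in PBS) for 4 h, then SDS–isobutanol–HCl solubilization overnight at 37 °C; OD 570 nm. Triplicate wells per concentration, assays repeated ≥3 times; IC50 reported.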

Histone deacetylase 1 = Histone deacetylase 1 (Homo sapiens, UniProt Q13547); assay: Inhibition of HDAC1 in human HeLa cell lysate using KI-104 as substrate after 40 mins by fluorescence analysis; type: cell-free
Histone deacetylase 1, sequence (Q13547 whole entry): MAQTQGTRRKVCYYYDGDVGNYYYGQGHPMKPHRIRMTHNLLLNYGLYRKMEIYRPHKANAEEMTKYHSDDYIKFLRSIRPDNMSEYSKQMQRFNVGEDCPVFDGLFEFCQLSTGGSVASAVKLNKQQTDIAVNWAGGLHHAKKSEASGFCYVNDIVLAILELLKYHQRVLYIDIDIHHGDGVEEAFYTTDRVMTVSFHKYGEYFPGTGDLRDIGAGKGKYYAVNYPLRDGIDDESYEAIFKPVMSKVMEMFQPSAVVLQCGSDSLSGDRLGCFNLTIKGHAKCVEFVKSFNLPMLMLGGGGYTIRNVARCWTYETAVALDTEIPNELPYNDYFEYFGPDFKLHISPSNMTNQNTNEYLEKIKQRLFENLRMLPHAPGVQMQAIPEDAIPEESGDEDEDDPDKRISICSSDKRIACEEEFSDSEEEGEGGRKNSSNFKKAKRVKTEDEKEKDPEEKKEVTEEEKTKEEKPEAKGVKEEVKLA

A549 = assay: Antiproliferative activity against human A549 cells after 48 hrs by MTT assay; type: functional, cell-based; conditions: A549, 48 h; in short: as §1
[1] = biological target: Histone deacetylase (Homo sapiens) (UniProt Q13547+O15379+Q9UBN7+Q92769+Q9UQL6+Q8WUI4+Q9BY41+Q96DB2+P56524+Q9UKV0+Q969S8); conditions: HCT-116, 0.1 to 0.8 uM

Structure (SMILES) | IC50 (Histone deacetylase 2) | IC50 (HCT-116) | IC50 (Histone deacetylase 1) | IC50 (A549) | inhibition [1]
COc1ccc(NC(=O)/C=C\c2cn(-c3ccccc3)nc2-c2ccc(C)cc2)cc1 | 6.45 µM | 9.81 µM | 4.05 µM | > 20 µM | 
Cc1ccc(-c2nn(-c3ccccc3)cc2/C=C\C(=O)Nc2ccccc2)cc1 | 8.75 µM | 10.4 µM | 4.06 µM | 16.1 µM | 
COc1ccc(-c2nn(-c3ccccc3)cc2/C=C\C(=O)Nc2ccc(Cl)cc2)cc1 | 2.36 µM | 1.56 µM | 1.09 µM | 8.04 µM | 
Cc1ccc(-c2nn(-c3ccccc3)cc2/C=C\C(=O)Nc2ccc(Cl)cc2)cc1 | 5.86 µM | 7.65 µM | 3.65 µM | 15.4 µM | 
COc1ccc(-c2nn(-c3ccccc3)cc2/C=C\C(=O)Nc2ccc(Br)cc2)cc1 | 2.17 µM | 1.53 µM | 1.05 µM | 7.47 µM | 
Cc1ccc(-c2nn(-c3ccccc3)cc2/C=C\C(=O)Nc2ccc(Br)cc2)cc1 | 5.02 µM | 7.16 µM | 3.33 µM | 11.8 µM | 
O=C(/C=C\c1cn(-c2ccccc2)nc1-c1ccc(Br)cc1)Nc1ccccc1 | 6.52 µM | 10.7 µM | 3.43 µM | > 20 µM | 
COc1ccc(NC(=O)/C=C\c2cn(-c3ccccc3)nc2-c2ccc(OC)cc2)cc1 | 3.02 µM | 2.12 µM | 1.73 µM | 8.59 µM | 
COc1ccc(NC(=O)/C=C\c2cn(-c3ccccc3)nc2-c2ccc(Br)cc2)cc1 | 5.35 µM | 9.69 µM | 3.31 µM | > 20 µM | 
O=C(/C=C\c1cn(-c2ccccc2)nc1-c1ccc([N+](=O)[O-])cc1)Nc1ccc(Cl)cc1 | 0.57 µM | 0.64 µM | 0.46 µM | 3.72 µM | 

The remaining lines, values ahead:

IC50 (Histone deacetylase 2) | IC50 (HCT-116) | IC50 (Histone deacetylase 1) | IC50 (A549) | inhibition [1] | Structure (SMILES)
4.87 µM | 8.16 µM | 2.83 µM | 12.2 µM |  | O=C(/C=C\c1cn(-c2ccccc2)nc1-c1ccc(Br)cc1)Nc1ccc(Br)cc1
 | < 0.1 µM |  | < 0.1 µM |  | Nc1ccccc1NC(=O)c1ccc(CNC(=O)OCc2cccnc2)cc1 [ENTINOSTAT]
1.15 µM | 1.08 µM | 1.02 µM | 5.17 µM |  | COc1ccc(NC(=O)/C=C\c2cn(-c3ccccc3)nc2-c2ccc([N+](=O)[O-])cc2)cc1
0.55 µM | 0.62 µM | 0.42 µM | 3.71 µM | inactive | O=C(/C=C\c1cn(-c2ccccc2)nc1-c1ccc([N+](=O)[O-])cc1)Nc1ccc(Br)cc1
4.99 µM | 8.37 µM | 2.98 µM | 15.8 µM |  | O=C(/C=C\c1cn(-c2ccccc2)nc1-c1ccc(Br)cc1)Nc1ccc(Cl)cc1
2.67 µM | 2.09 µM | 1.76 µM | 9.85 µM |  | COc1ccc(-c2nn(-c3ccccc3)cc2/C=C\C(=O)Nc2ccccc2)cc1
1.15 µM | 0.85 µM | 0.92 µM | 5.18 µM |  | O=C(/C=C\c1cn(-c2ccccc2)nc1-c1ccc([N+](=O)[O-])cc1)Nc1ccccc1
